Assay results: ChEMBL document CHEMBL1126582, “Symmetry-based inhibitors of HIV protease. Structure-activity studies of acylated 2,4-diamino-1,5-diphenyl-3-hydroxypentane and 2,5-diamino-1,6-diphenylhexane-3,4-diol” (J Med Chem, 1993)
≈ marks a conversion by molar mass, not a printed value.

What was measured:
[1] = Estimated solubility (buffer pH 7.4); type: ADME; settings: read-out: S
Method in brief: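 Solubility was estimated in pH 7.4 phosphate buffer.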

MT4 = assay: In vitro for cytotoxicity in MT-4 lymphocytes in the absence of HIV infection.; type: functional; settings: Homo sapiens
Method in brief: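 Uninfected MT-4 lymphocytes were cultured with compound. CC50 is the concentration at which 50% of cells remain viable.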

[2] = test system: Human immunodeficiency virus 1; assay: In vitro for inhibition of cytopathic effect of HIV-1 3B in MT-4 lymphocytes.; type: functional, organism-based
Method in brief: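 MT-4 lymphocytes were infected with HIV-1 3B at an MOI of either 0.001 or 0.032 tissue culture infective dose per cell. EC50 is the concentration preventing 50% of viral cytopathic effect, from a single triplicate assay. No effect means no activity up to 100 μM or up to the cytotoxic concentration.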

[3] = target: Human immunodeficiency virus type 1 protease (Human immunodeficiency virus 1, UniProt Q72874); assay: Inhibition of purified recombinant HIV-1 protease in a fluorogenic assay
Method in brief: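 Purified recombinant HIV-1 protease, with cleavage of the fluorogenic substrate DABCYL-[…]-Pro-Ile-Val-Gln-EDANS as read-out. Value is the inhibitor concentration giving 50% inhibition of protease activity.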

| SMILES | solubility [1] | CC50 (MT4) | EC50 [2] | IC50 [3] |
| --- | --- | --- | --- | --- |
| CC(C)[C@H](NC(=O)N(C)Cc1cccnc1)C(=O)N[C@@H](Cc1ccccc1)[C@@H](O)[C@@H](O)[C@H](Cc1ccccc1)NC(=O)[C@H](NC(=O)N(C)Cc1cccnc1)C(C)C | 338 µg/mL (≈ 425 µM) | > 100000 nM | 5700 nM | 1.6 nM |
| CC(C)[C@H](NC(=O)OCc1ccccc1)C(=O)N[C@@H](Cc1ccccc1)[C@@H](O)[C@H](O)[C@H](Cc1ccccc1)NC(=O)[C@H](NC(=O)OCc1ccccc1)C(C)C |  | > 100000 nM | 90 nM | < 1 nM |
| CC(C)[C@H](NC(=O)OCc1ccccn1)C(=O)N[C@@H](Cc1ccccc1)[C@@H](O)[C@@H](O)[C@H](Cc1ccccc1)NC(=O)[C@H](NC(=O)OCc1ccccn1)C(C)C | 5.4 µg/mL (≈ 7.02 µM) | > 100000 nM | 450 nM | < 1 nM |
| CC(C)[C@H](NC(=O)OCc1cccnc1)C(=O)N[C@@H](Cc1ccccc1)[C@H](O)[C@H](O)[C@H](Cc1ccccc1)NC(=O)[C@H](NC(=O)OCc1cccnc1)C(C)C | 0.41 µg/mL (≈ 0.533 µM) |  |  | < 1 nM |
| CC(C)[C@H](NC(=O)N(C)Cc1nc2ccccc2[nH]1)C(=O)N[C@@H](Cc1ccccc1)[C@@H](O)[C@H](O)[C@H](Cc1ccccc1)NC(=O)[C@H](NC(=O)N(C)Cc1nc2ccccc2[nH]1)C(C)C | 6.6 µg/mL (≈ 7.56 µM) | 27000 nM | 1700 nM | < 1 nM |
| CC(C)[C@H](NC(=O)N(C)Cc1ccccn1)C(=O)N[C@@H](Cc1ccccc1)[C@@H](O)[C@H](O)[C@H](Cc1ccccc1)NC(=O)[C@H](NC(=O)N(C)Cc1ccccn1)C(C)C | 197 µg/mL (≈ 248 µM) | > 100000 nM | 270 nM | < 1 nM |
| CC(C)[C@H](NC(=O)N(C)Cc1ccccn1)C(=O)N[C@@H](Cc1ccccc1)[C@@H](O)[C@@H](O)[C@H](Cc1ccccc1)NC(=O)[C@H](NC(=O)N(C)Cc1ccccn1)C(C)C | 225 µg/mL (≈ 283 µM) | > 100000 nM | 1500 nM | 1.66 nM |
| CC(C)[C@H](NC(=O)N(C)Cc1nc2ccccc2[nH]1)C(=O)N[C@@H](Cc1ccccc1)[C@@H](O)[C@@H](O)[C@H](Cc1ccccc1)NC(=O)[C@H](NC(=O)N(C)Cc1nc2ccccc2[nH]1)C(C)C | 12 µg/mL (≈ 13.7 µM) | 55000 nM | 5000 nM | < 1 nM |
| CC(C)[C@H](NC(=O)CN1CCOCC1)C(=O)N[C@@H](Cc1ccccc1)[C@@H](O)[C@@H](O)[C@H](Cc1ccccc1)NC(=O)[C@H](NC(=O)CN1CCOCC1)C(C)C |  |  |  | 7.5 nM |
| CC(C)[C@H](NC(=O)N(C)Cc1cscn1)C(=O)N[C@@H](Cc1ccccc1)[C@H](O)[C@H](O)[C@H](Cc1ccccc1)NC(=O)[C@H](NC(=O)N(C)Cc1cscn1)C(C)C | 6.5 µg/mL (≈ 8.05 µM) | > 100000 nM | 500 nM | < 1 nM |
| CC(C)[C@H](NC(=O)N(C)Cc1ccccn1)C(=O)N[C@@H](Cc1ccccc1)[C@H](O)[C@H](O)[C@H](Cc1ccccc1)NC(=O)[C@H](NC(=O)N(C)Cc1ccccn1)C(C)C | 3.6 µg/mL (≈ 4.53 µM) | > 100000 nM | 170 nM | < 1 nM |
| CC(C)[C@H](NC(=O)N(C)Cc1ccccn1)C(=O)N[C@@H](Cc1ccccc1)[C@H](O)[C@@H](O)[C@H](Cc1ccccc1)NC(=O)[C@H](NC(=O)N(C)Cc1csc(N)n1)C(C)C | 386 µg/mL (≈ 473 µM) | > 100000 nM | 560 nM | < 1 nM |
| CC(C)[C@H](NC(=O)N(C)Cc1nccs1)C(=O)N[C@@H](Cc1ccccc1)[C@@H](O)[C@H](O)[C@H](Cc1ccccc1)NC(=O)[C@H](NC(=O)N(C)Cc1nccs1)C(C)C | 101 µg/mL (≈ 125 µM) | > 100000 nM | 390 nM | < 1 nM |
| CC(C)[C@H](NC(=O)OCCN1CCOCC1)C(=O)N[C@@H](Cc1ccccc1)C(O)[C@H](Cc1ccccc1)NC(=O)[C@H](NC(=O)OCCN1CCOCC1)C(C)C (stereo partly drawn) | 273 µg/mL (≈ 349 µM) |  |  | 180 nM |
| CC(C)[C@H](NC(=O)N(C)Cc1cscn1)C(=O)N[C@@H](Cc1ccccc1)[C@@H](O)[C@H](O)[C@H](Cc1ccccc1)NC(=O)[C@H](NC(=O)N(C)Cc1cscn1)C(C)C | 159 µg/mL (≈ 197 µM) | > 100000 nM | 190 nM | < 1 nM |
| CC(C)[C@H](NC(=O)N(C)Cc1cscn1)C(=O)N[C@@H](Cc1ccccc1)[C@@H](O)[C@@H](O)[C@H](Cc1ccccc1)NC(=O)[C@H](NC(=O)N(C)Cc1cscn1)C(C)C | 286 µg/mL (≈ 354 µM) | > 100000 nM | 630 nM | < 1 nM |
| CC(C)[C@H](NC(=O)N(C)Cc1cccnc1)C(=O)N[C@@H](Cc1ccccc1)[C@@H](O)[C@H](O)[C@H](Cc1ccccc1)NC(=O)[C@H](NC(=O)N(C)Cc1cccnc1)C(C)C | 153 µg/mL (≈ 192 µM) | > 100000 nM | 1700 nM | < 1 nM |
| CC(C)[C@H](NC(=O)OCc1ccccn1)C(=O)N[C@@H](Cc1ccccc1)[C@H](O)[C@H](O)[C@H](Cc1ccccc1)NC(=O)[C@H](NC(=O)OCc1ccccn1)C(C)C | 0.21 µg/mL (≈ 0.273 µM) | > 100000 nM | 230 nM | < 1 nM |
| CC(C)[C@H](NC(=O)/C=C/c1ccccn1)C(=O)N[C@@H](Cc1ccccc1)[C@@H](O)[C@@H](O)[C@H](Cc1ccccc1)NC(=O)[C@H](NC(=O)/C=C/c1ccccn1)C(C)C | 6.8 µg/mL (≈ 8.94 µM) | > 100000 nM | 1100 nM | < 1 nM |
| CC(C)[C@H](NC(=O)N(C)Cc1ccccn1)C(=O)N[C@@H](Cc1ccccc1)[C@H](O)[C@@H](O)[C@H](Cc1ccccc1)NC(=O)[C@H](NC(=O)N(C)Cc1nccs1)C(C)C | 10.9 µg/mL (≈ 13.6 µM) | > 100000 nM | 220 nM | < 1 nM |
| CC(C)[C@H](NC(=O)OCc1ccncc1)C(=O)N[C@@H](Cc1ccccc1)[C@@H](O)[C@@H](O)[C@H](Cc1ccccc1)NC(=O)[C@H](NC(=O)OCc1ccncc1)C(C)C | 55 µg/mL (≈ 71.5 µM) | > 100000 nM | 610 nM | 1.7 nM |
| CC(C)[C@H](NC(=O)/C=C/c1cccnc1)C(=O)N[C@@H](Cc1ccccc1)[C@@H](O)[C@@H](O)[C@H](Cc1ccccc1)NC(=O)[C@H](NC(=O)/C=C/c1cccnc1)C(C)C | 23 µg/mL (≈ 30.2 µM) | > 100000 nM | 6200 nM | 5.3 nM |
| CC(C)[C@H](NC(=O)CCN1CCOCC1)C(=O)N[C@@H](Cc1ccccc1)[C@@H](O)[C@@H](O)[C@H](Cc1ccccc1)NC(=O)[C@H](NC(=O)CCN1CCOCC1)C(C)C | > 1050 µg/mL | > 100000 nM | 53000 nM | 23 nM |
| CC(C)[C@H](NC(=O)/C=C/c1cccnc1)C(=O)N[C@@H](Cc1ccccc1)C(O)[C@H](Cc1ccccc1)NC(=O)[C@H](NC(=O)/C=C/c1cccnc1)C(C)C (stereo partly drawn) | 4.9 µg/mL (≈ 6.7 µM) | > 100000 nM | 2800 nM | 2.2 nM |
| CC(C)[C@H](NC(=O)OCc1cccnc1)C(=O)N[C@@H](Cc1ccccc1)[C@@H](O)[C@H](O)[C@H](Cc1ccccc1)NC(=O)[C@H](NC(=O)OCc1cccnc1)C(C)C | 0.5 µg/mL (≈ 0.65 µM) |  |  | < 1 nM |
| CC(C)[C@H](NC(=O)OCC1CCCCN1C)C(=O)N[C@@H](Cc1ccccc1)[C@@H](O)[C@H](Cc1ccccc1)NC(=O)[C@H](NC(=O)OCc1ccccc1)C(C)C (stereo partly drawn) | 19 µg/mL (≈ 25.1 µM) |  |  | 63 nM |
| CC(C)[C@H](NC(=O)OCc1ccccc1)C(=O)N[C@@H](Cc1ccccc1)[C@@H](O)[C@H](Cc1ccccc1)NC(=O)[C@H](NC(=O)OCc1ccccc1)C(C)C | > 0.03 µg/mL | > 100000 nM |  |  |
| CC(C)[C@H](NC(=O)c1cc2ccccc2[nH]1)C(=O)N[C@@H](Cc1ccccc1)[C@@H](O)[C@@H](O)[C@H](Cc1ccccc1)NC(=O)[C@H](NC(=O)c1cc2ccccc2[nH]1)C(C)C |  | 49000 nM | 70 nM | < 1 nM |
| CC(C)[C@H](NC(=O)OCc1ccccc1)C(=O)N[C@@H](Cc1ccccc1)[C@H](O)[C@H](O)[C@H](Cc1ccccc1)NC(=O)[C@H](NC(=O)OCc1ccccc1)C(C)C |  | > 100000 nM | 70 nM | < 1 nM |
| CC(C)[C@H](NC(=O)c1cc2ccccc2[nH]1)C(=O)N[C@@H](Cc1ccccc1)C(O)[C@H](Cc1ccccc1)NC(=O)[C@H](NC(=O)c1cc2ccccc2[nH]1)C(C)C (stereo partly drawn) |  | 58000 nM | 8900 nM | 1.2 nM |
